# Reference: ChEMBL document CHEMBL1128288, “7-Azetidinylquinolones as antibacterial agents. 3. Synthesis, properties and structure-activity relationships of the stereoisomers containing a 7-(3-amino-2-methyl-1-azetidinyl) moiety” (J Med Chem, 1995)
# Assays:
# Bacillus cereus = assay: In vitro antibacterial activity measured as minimum inhibitory concentration was evaluated on Bacillus cereus ATCC 11778 (Bc).; format: functional
# Procedure, shortened: (§1)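 Serial 2-fold agar dilution in Mueller Hinton medium, run side by side with reference quinolones. Inoculum 10^5 cfu/mL; compound range 0.007–16 µg/mL.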
# Bacillus subtilis = assay: In vitro antibacterial activity measured as minimum inhibitory concentration was evaluated on Bacillus subtilis ATCC 6633(Bs).; format: functional; procedure, shortened: as §1
# Enterobacter cloacae = assay: In vitro antibacterial activity measured as minimum inhibitory concentration, was evaluated on Enterobacter cloacae ATCC 23355 (Ecl).; format: functional
# Klebsiella pneumoniae = assay: In vitro antibacterial activity measured as minimum inhibitory concentration was evaluated on klebsiella pneumoniae ATCC 10031 (Kp).; format: functional
# Procedure, shortened: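 Serial 2-fold agar dilution in Mueller Hinton medium, run side by side with reference quinolones.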
# Pseudomonas aeruginosa [1] = assay: In vivo efficacy as ED50 against Pseudomonas aeruginosa HS-116 by oral administration in mice.; format: functional
# Procedure, shortened: (§2)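 Mice, 4 groups of 10, infected intraperitoneally with slightly more than the LD100 of the organism. A single oral dose was given immediately after infection, with four doses (one per group) chosen from in vitro activity. Survival was scored after one week. ED50 (total dose, mg/kg, protecting 50%) was interpolated among group survival rates.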
# Staphylococcus aureus [2] = assay: In vivo efficacy as ED50 against Staphylococcus aureus HS-93 by oral administration in mice.; format: functional; details: Staphylococcus aureus, po; read-out: ED50; procedure, shortened: as §2
# Escherichia coli [3] = assay: In vivo efficacy as ED50 against Escherichia coli HM-42 by oral administration in mice.; format: functional; procedure, shortened: as §2
# Proteus vulgaris = assay: In vitro antibacterial activity measured as minimum inhibitory concentration was evaluated on proteus vulgaris ATCC 8427 (Pv).; format: functional; procedure, shortened: as §1
# Pseudomonas aeruginosa [4] = assay: In vitro antibacterial activity measured as minimum inhibitory concentration was evaluated on Pseudomonas aeruginosa ATCC 10145 (Pa).; format: functional; procedure, shortened: as §1
# Staphylococcus aureus [5] = assay: In vitro antibacterial activity measured as minimum inhibitory concentration was evaluated on Staphylococcus aureus ATCC 25178 (Sa).; format: functional; procedure, shortened: as §1
# [6] = tested on: Staphylococcus epidermidis; assay: In vitro antibacterial activity measured as minimum inhibitory concentration was evaluated on Staphylococcus epidermidis ATCC 155-1 (Se).; format: functional; procedure, shortened: as §1
# Enterococcus faecalis = assay: In vitro antibacterial activity measured as minimum inhibitory concentration was evaluated on Streptococcus faecalis ATCC 10541 (Sf).; format: functional; procedure, shortened: as §1
# Escherichia coli [7] = assay: In vitro antibacterial activity measured as minimum inhibitory concentration, was evaluated on Escherichia coli ATCC 23559(Ec).; format: functional; procedure, shortened: as §1
# Morganella morganii = assay: In vitro antibacterial activity measured as minimum inhibitory concentration was evaluated on morganella morganii ATCC 8019 (Mm).; format: functional; procedure, shortened: as §1
# [8] = mouse, in vivo, po, 50 mg/kg
# [9] = Solubility at pH 7.4 buffer.; format: physicochemical
# Procedure, shortened: (§3)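 Excess solid was shaken 24 h at 25 °C in water or in 0.05 M phosphate buffer pH 7.4, then filtered (0.22 µm) with the first portion discarded. The filtrate was diluted with 0.1 N HCl or NaOH and measured spectrophotometrically at the compound's absorbance maximum.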
# [10] = Solubility in water was determined at 25 degrees Centigrade; format: physicochemical; procedure, shortened: as §3
# [11] = Bacillus cereus, ATCC 11778, read-out: MIC
# [12] = Bacillus subtilis, ATCC 6633, read-out: MIC
# [13] = Enterobacter cloacae, ATCC 23355, read-out: MIC
# [14] = Klebsiella pneumoniae, ATCC 10031, read-out: MIC
# [15] = Pseudomonas aeruginosa, po, read-out: ED50
# [16] = Escherichia coli, po, read-out: ED50
# [17] = Proteus vulgaris, ATCC 8427, read-out: MIC
# [18] = Pseudomonas aeruginosa, ATCC 10145, read-out: MIC
# [19] = Staphylococcus aureus, ATCC 25178, read-out: MIC
# [20] = Staphylococcus epidermidis, ATCC 155-1, read-out: MIC
# [21] = Enterococcus faecalis, ATCC 10541, read-out: MIC
# [22] = Escherichia coli, ATCC 23559, read-out: MIC
# [23] = Morganella morganii, ATCC 8019, read-out: MIC
SMILES,MIC (Bacillus cereus; [11]),MIC (Bacillus subtilis; [12]),MIC (Enterobacter cloacae; [13]),MIC (Klebsiella pneumoniae; [14]),MIC (Proteus vulgaris; [17]),MIC (Pseudomonas aeruginosa [4]; [18]),MIC (Staphylococcus aureus [5]; [19]),"MIC [6, 20]",MIC (Enterococcus faecalis; [21]),MIC (Escherichia coli [7]; [22]),MIC (Morganella morganii; [23]),AUC [8],solubility [9],solubility [10],ED50 (Pseudomonas aeruginosa [1]; [15]),ED50 (Staphylococcus aureus [2]),ED50 (Escherichia coli [3]; [16]),also measured
CCC[C@H](N)C(=O)N[C@@H]1CN(c2cc3c(cc2F)c(=O)c(C(=O)O)cn3-c2ccc(F)cc2F)[C@H]1C,0.5 µg/mL,0.25 µg/mL,1 µg/mL,0.25 µg/mL,8 µg/mL,16 µg/mL,0.5 µg/mL,0.5 µg/mL,4 µg/mL,0.5 µg/mL,4 µg/mL,,> 500 µg/mL,> 500 µg/mL,,,,
C[C@@H]1[C@@H](NC(=O)[C@@H](C)N)CN1c1nc2c(cc1F)c(=O)c(C(=O)O)cn2C1CC1,1 µg/mL,0.5 µg/mL,4 µg/mL,8 µg/mL,8 µg/mL,16 µg/mL,1 µg/mL,0.25 µg/mL,1 µg/mL,1 µg/mL,8 µg/mL,0 ng·h/mL,> 500 µg/mL,> 500 µg/mL,,,,
C[C@H](N)C(=O)N[C@@H](C)C(=O)N[C@@H]1CN(c2nc3c(cc2F)c(=O)c(C(=O)O)cn3C2CC2)[C@H]1C,16 µg/mL,1 µg/mL,2 µg/mL,8 µg/mL,8 µg/mL,16 µg/mL,4 µg/mL,8 µg/mL,16 µg/mL,2 µg/mL,4 µg/mL,19200 ng·h/mL,> 500 µg/mL,> 500 µg/mL,,,,
C[C@H](N)C(=O)N[C@@H]1CN(c2nc3c(cc2F)c(=O)c(C(=O)O)cn3C2CC2)[C@H]1C,1 µg/mL,0.12 µg/mL,0.12 µg/mL,0.06 µg/mL,1 µg/mL,8 µg/mL,0.5 µg/mL,0.5 µg/mL,8 µg/mL,0.12 µg/mL,0.5 µg/mL,28800 ng·h/mL,> 500 µg/mL,> 500 µg/mL,,,,
C[C@@H](N)C(=O)N[C@@H]1CN(c2nc3c(cc2F)c(=O)c(C(=O)O)cn3C2CC2)[C@H]1C,0.5 µg/mL,0.12 µg/mL,0.25 µg/mL,0.5 µg/mL,2 µg/mL,8 µg/mL,0.25 µg/mL,1 µg/mL,1 µg/mL,0.25 µg/mL,2 µg/mL,400 ng·h/mL,386 µg/mL,495 µg/mL,,,,
C[C@H](N)C(=O)N[C@@H]1CN(c2cc3c(cc2F)c(=O)c(C(=O)O)cn3-c2ccc(F)cc2F)[C@H]1C,1 µg/mL,0.5 µg/mL,2 µg/mL,2 µg/mL,16 µg/mL,8 µg/mL,1 µg/mL,16 µg/mL,8 µg/mL,1 µg/mL,4 µg/mL,,> 500 µg/mL,> 500 µg/mL,,,,
C[C@@H]1[C@@H](N)CN1c1nc2c(cc1F)c(=O)c(C(=O)O)cn2-c1ccc(F)cc1F,0.5 µg/mL,0.25 µg/mL,1 µg/mL,0.25 µg/mL,2 µg/mL,8 µg/mL,0.5 µg/mL,0.5 µg/mL,4 µg/mL,0.5 µg/mL,1 µg/mL,28300 ng·h/mL,,,400 mg/kg,8.6 mg/kg,10.3 mg/kg,
CC(C)C[C@H](N)C(=O)N[C@@H]1CN(c2nc3c(cc2F)c(=O)c(C(=O)O)cn3C2CC2)[C@H]1C,0.12 µg/mL,0.12 µg/mL,0.12 µg/mL,0.06 µg/mL,0.25 µg/mL,8 µg/mL,0.25 µg/mL,0.25 µg/mL,2 µg/mL,0.06 µg/mL,0.25 µg/mL,24900 ng·h/mL,> 500 µg/mL,> 500 µg/mL,63 mg/kg,9.4 mg/kg,2 mg/kg,
C[C@@H]1[C@@H](N)CN1c1c(F)cc2c(=O)c(C(=O)O)cn(C3CC3)c2c1F (stereo in doubt; 22b),,,,,,,,,,,,13600 ng·h/mL,,,,12.2 mg/kg,,MIC (Bacillus cereus): 0.5 µg/mL; MIC (Bacillus subtilis): 0.12 µg/mL; MIC (Enterobacter cloacae): 0.25 µg/mL; MIC (Klebsiella pneumoniae): 0.12 µg/mL; ED50 (Pseudomonas aeruginosa [1]): 65 mg/kg; ED50 (Escherichia coli [3]): 10.2 mg/kg; MIC (Proteus vulgaris): 0.5 µg/mL; MIC (Pseudomonas aeruginosa [4]): 4 µg/mL; MIC (Staphylococcus aureus [5]): 0.25 µg/mL; MIC [6]: 0.25 µg/mL; MIC (Enterococcus faecalis): 2 µg/mL; MIC (Escherichia coli [7]): 0.25 µg/mL; MIC (Morganella morganii): 0.25 µg/mL

# Further compounds by falling MIC (Bacillus subtilis; [12]), results first:
MIC (Bacillus cereus; [11]),MIC (Bacillus subtilis; [12]),MIC (Enterobacter cloacae; [13]),MIC (Klebsiella pneumoniae; [14]),MIC (Proteus vulgaris; [17]),MIC (Pseudomonas aeruginosa [4]; [18]),MIC (Staphylococcus aureus [5]; [19]),"MIC [6, 20]",MIC (Enterococcus faecalis; [21]),MIC (Escherichia coli [7]; [22]),MIC (Morganella morganii; [23]),AUC [8],solubility [9],solubility [10],SMILES,ED50 (Pseudomonas aeruginosa [1]; [15]),ED50 (Staphylococcus aureus [2]),ED50 (Escherichia coli [3]; [16]),also measured
0.25 µg/mL,0.12 µg/mL,0.12 µg/mL,0.06 µg/mL,0.5 µg/mL,2 µg/mL,0.25 µg/mL,0.25 µg/mL,2 µg/mL,0.12 µg/mL,0.12 µg/mL,21000 ng·h/mL,,,CCn1cc(C(=O)O)c(=O)c2cc(F)c(N3C[C@H](N)[C@H]3C)c(F)c21,60 mg/kg,5.9 mg/kg,3.9 mg/kg,
0.12 µg/mL,0.06 µg/mL,0.015 µg/mL,0.015 µg/mL,0.25 µg/mL,0.5 µg/mL,0.12 µg/mL,0.25 µg/mL,1 µg/mL,0.06 µg/mL,0.12 µg/mL,40900 ng·h/mL,,,C[C@@H]1[C@@H](N)CN1c1c(F)cc2c(=O)c(C(=O)O)cn(-c3ccc(F)cc3)c2c1F,53 mg/kg,4.8 mg/kg,2.1 mg/kg,
,0.06 µg/mL,,0.06 µg/mL,,1 µg/mL,,,,0.06 µg/mL,,28400 ng·h/mL,5.9 µg/mL,8 µg/mL,"C[C@H]1[C@H](N)CN1c1cc2c(cc1F)c(=O)c(C(=O)O)cn2-c1ccc(F)cc1F (single isomer, unassigned) [CETEFLOXACIN]",64 mg/kg,7 mg/kg,4 mg/kg,
0.015 µg/mL,0.015 µg/mL,0.015 µg/mL,0.015 µg/mL,,0.12 µg/mL,0.06 µg/mL,0.06 µg/mL,0.12 µg/mL,0.015 µg/mL,0.015 µg/mL,19200 ng·h/mL,16.5 µg/mL,23 µg/mL,"C[C@H]1[C@H](N)CN1c1nc2c(cc1F)c(=O)c(C(=O)O)cn2C1CC1 (single isomer, unassigned)",34 mg/kg,4.6 mg/kg,1 mg/kg,
0.06 µg/mL,0.015 µg/mL,0.015 µg/mL,0.015 µg/mL,0.06 µg/mL,0.25 µg/mL,0.015 µg/mL,0.015 µg/mL,0.12 µg/mL,0.015 µg/mL,0.015 µg/mL,2300 ng·h/mL,,,"CC1C(N)CN1c1c(F)cc2c(=O)c(C(=O)O)cn3c2c1OC[C@@H]3C (single isomer, unassigned)",26 mg/kg,6.9 mg/kg,5.9 mg/kg,
